# Data: publication PMC9796011 (Journal of Gastroenterology and Hepatology, 2022)
# What was measured:
# [1] = test system: patients with biologic‐resistant CD; test: Phase 2a trial: Crohn's disease activity index; type: in vivo, human; details: 10 + 15 ng/kg/min groups pooled, mean ± SD
# How it was run: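 Patients (n = 24) were randomized 1:1:1 in blocks of three to placebo or 10 or 15 ng/kg/min test compound, infused 8 h/day for 7 days alongside ongoing biologic. Doctors scored CDAI by questionnaire at baseline and at 4, 6, 8, 16 and 24 weeks. Response was a drop of ≥50 points; remission was CDAI ≤150. Changes are mean ± SD, compared by t-test/ANOVA and, over 0–24 weeks, by a mixed-effects model.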
# [2] = test system: patients with biologic‐resistant CD; test: CRP, fecal calprotectin and FIT; type: in vivo, human; details: CRP at 2, 4, 8 weeks; fecal calprotectin and FIT at 1 week; data not shown
# How it was run: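 Adults with biologic-resistant CD at 16 Japanese centres were randomized 1:1:1 to placebo or 10 or 15 ng/kg/min of test compound, infused 8 h/day for 7 days from the day of biologic dosing. CRP was measured at 2, 4 and 8 weeks. Stool was collected before dosing and on day 8 for fecal calprotectin (fluorescence enzyme immunoassay) and FIT by a commercial lab. Groups were compared by t-test and ANOVA with Fisher's test.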
# [3] = Plasma concentration of adrenomedullin; type: in vivo; details: human, intravenous
# How it was run: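 Blood was drawn before and at 4, 8 and 10 h after the start of the 8-h infusion (10 or 15 ng/kg/min) on days 1 and 7, and at 4 and 8 weeks. Test compound was measured by automated ELISA. Cmax and Tmax were read directly from the data; AUC was computed over 0–10 h. Values are mean ± SD.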
# [4] = test system: patients with biologic‐resistant CD; test: Safety evaluation: adverse events, vital signs; type: in vivo, human
# How it was run: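 All 24 patients, hospitalized for the 7-day infusion of placebo or 10 or 15 ng/kg/min test compound (8 h/day), were assessed for AEs and SAEs throughout the study. Vital signs, blood and urine tests and 12-lead ECG were taken at set times after dosing, with screening within 2 weeks before therapy. Patients with systolic BP <90 mmHg or pulse <45 bpm were excluded.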
# [5] = Trough level of infliximab; type: in vivo, human; details: CD patients; 4 and 8 weeks vs day 1
# How it was run: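 Serum was collected immediately before each biologic dose. Infliximab trough levels were measured by ELISA at a contract lab in patients given placebo or 10 or 15 ng/kg/min test compound, infused 8 h/day for 7 days starting on the day of biologic dosing; changes were assessed at 8 weeks.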
# Crohn's disease = details: cited from earlier work
compound,measurement,setting,value
CC[C@H](C)[C@H](NC(=O)[C@H](CCC(N)=O)NC(=O)[C@H](Cc1c[nH]cn1)NC(=O)[C@H](C)NC(=O)[C@H](CC(C)C)NC(=O)[C@H](CCCCN)NC(=O)[C@H](CCC(N)=O)NC(=O)[C@@H](NC(=O)[C@@H](NC(=O)[C@@H]1CSSC[C@H](NC(=O)CNC(=O)[C@H](Cc2ccccc2)NC(=O)[C@H](CO)NC(=O)[C@H](CCCNC(=N)N)NC(=O)[C@H](CC(C)C)NC(=O)CNC(=O)[C@H](CCC(N)=O)NC(=O)[C@H](Cc2ccccc2)NC(=O)[C@H](CC(N)=O)NC(=O)[C@H](CC(N)=O)NC(=O)[C@H](CCSC)NC(=O)[C@H](CO)NC(=O)[C@H](CCC(N)=O)NC(=O)[C@H](CCCNC(=N)N)NC(=O)[C@@H](N)Cc2ccc(O)cc2)C(=O)N[C@@H](CCCNC(=N)N)C(=O)N[C@@H](Cc2ccccc2)C(=O)NCC(=O)N[C@@H]([C@@H](C)O)C(=O)N1)[C@@H](C)O)C(C)C)C(=O)N[C@@H](Cc1ccc(O)cc1)C(=O)N[C@@H](CCC(N)=O)C(=O)N[C@@H](Cc1ccccc1)C(=O)N[C@H](C(=O)N[C@@H](CC(=O)O)C(=O)N[C@@H](CCCCN)C(=O)N[C@@H](CC(=O)O)C(=O)N[C@@H](CCCCN)C(=O)N[C@@H](CC(=O)O)C(=O)N[C@@H](CC(N)=O)C(=O)N[C@H](C(=O)N[C@@H](C)C(=O)N1CCC[C@H]1C(=O)N[C@@H](CCCNC(=N)N)C(=O)N[C@@H](CO)C(=O)N[C@@H](CCCCN)C(=O)N[C@H](C(=O)N[C@@H](CO)C(=O)N1CCC[C@H]1C(=O)N[C@@H](CCC(N)=O)C(=O)NCC(=O)N[C@@H](Cc1ccc(O)cc1)C(N)=O)[C@@H](C)CC)C(C)C)[C@@H](C)O [Adrenomedullin],Changes in CDAI,"[1]; 4 weeks, n = 16",−71 ± 83
same,Changes in CDAI,"[1]; 6 weeks, n = 14",−72 ± 67
same,Changes in CDAI (primary endpoint),"[1]; 8 weeks, n = 15",−81 ± 73
same,Changes in CDAI,"[1]; 16 weeks, n = 10",−61 ± 51
same,Changes in CDAI,"[1]; 24 weeks, n = 9",−81 ± 46
same,"Changes in CRP levels, fecal calprotectin and FIT versus placebo",[2],no differences
same,AUC(0-t),[3]; 10 ng/kg/min,0.247 ± 0.06 ng·h/mL
same,AUC(0-t),[3]; 15 ng/kg/min,0.441 ± 0.245 ng·h/mL
same,Cmax,[3]; 15 ng/kg/min,0.0653 ± 0.043 ng/mL
same,"Any adverse events, patients (%)","[4]; 10 ng/kg/min, 8 patients",7 (88%)
same,Deaths,"[4]; 10 ng/kg/min, 8 patients",0
same,"Decrease in body weight, patients (%)","[4]; 10 ng/kg/min, 8 patients",0
same,"Dehydration, patients (%)","[4]; 10 ng/kg/min, 8 patients",0
same,"Dizziness, patients (%)","[4]; 10 ng/kg/min, 8 patients",1 (13%)
same,"Fever up, patients (%)","[4]; 10 ng/kg/min, 8 patients",0
same,"Flushing, patients (%)","[4]; 10 ng/kg/min, 8 patients",1 (13%)
same,"Head discomfort, patients (%)","[4]; 10 ng/kg/min, 8 patients",0
same,"Headache, patients (%)","[4]; 10 ng/kg/min, 8 patients",3 (38%)
same,"Increase in transaminase level, patients (%)","[4]; 10 ng/kg/min, 8 patients",0
same,"Lumbago, patients (%)","[4]; 10 ng/kg/min, 8 patients",0
same,"Moderate to severe adverse events, patients (%)","[4]; 10 ng/kg/min, 8 patients",1 (13%)
same,"Nasopharyngitis, patients (%)","[4]; 10 ng/kg/min, 8 patients",1 (13%)
same,"Palpitation, patients (%)","[4]; 10 ng/kg/min, 8 patients",1 (13%)
same,"Rash, patients (%)","[4]; 10 ng/kg/min, 8 patients",1 (13%)
same,"Right bundle branch block, patients (%)","[4]; 10 ng/kg/min, 8 patients",0
same,"Serious adverse events, patients (%)","[4]; 10 ng/kg/min, 8 patients",0
same,"Vomiting, patients (%)","[4]; 10 ng/kg/min, 8 patients",0
same,"Any adverse events, patients (%)","[4]; 15 ng/kg/min, 8 patients",8 (100%)
same,Deaths,"[4]; 15 ng/kg/min, 8 patients",0
same,"Decrease in body weight, patients (%)","[4]; 15 ng/kg/min, 8 patients",0
same,"Dehydration, patients (%)","[4]; 15 ng/kg/min, 8 patients",1 (13%)
same,"Dizziness, patients (%)","[4]; 15 ng/kg/min, 8 patients",0
same,"Fever up, patients (%)","[4]; 15 ng/kg/min, 8 patients",3 (38%)
same,"Flushing, patients (%)","[4]; 15 ng/kg/min, 8 patients",1 (13%)
same,"Head discomfort, patients (%)","[4]; 15 ng/kg/min, 8 patients",1 (13%)
same,"Headache, patients (%)","[4]; 15 ng/kg/min, 8 patients",7 (88%)
same,"Increase in transaminase level, patients (%)","[4]; 15 ng/kg/min, 8 patients",1 (13%)
same,"Lumbago, patients (%)","[4]; 15 ng/kg/min, 8 patients",0
same,"Moderate to severe adverse events, patients (%)","[4]; 15 ng/kg/min, 8 patients",3 (38%)
same,"Nasopharyngitis, patients (%)","[4]; 15 ng/kg/min, 8 patients",2 (25%)
same,"Palpitation, patients (%)","[4]; 15 ng/kg/min, 8 patients",2 (25%)
same,"Rash, patients (%)","[4]; 15 ng/kg/min, 8 patients",1 (13%)
same,"Right bundle branch block, patients (%)","[4]; 15 ng/kg/min, 8 patients",1 (13%)
same,"Vomiting, patients (%)","[4]; 15 ng/kg/min, 8 patients",1 (13%)
same,Changes in blood pressure and pulse rate,"[4]; all groups, throughout the drug administration period, data not shown",did not observe any statistically significant changes
same,"Trough levels of biologics (infliximab, adalimumab) after AM administration",[5],did not change
Infliximab,Annual risk of loss of infliximab response,Crohn's disease,13 % per patient‐year
